As usually defined, the pIC50 is the negative decadic logarithm of the IC50, by convention in mol/L.

What all share (type): functional, cell-based
The subject of series [1] is KB 3-1. Description: inhibitory concentration against human MDR KB/V cell line in presence of compound Taxinine at 10 uM. Summed up:
(§1)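 Vincristine cytotoxicity in P-gp-overexpressing MDR KB/V cells, alone or with a reversing agent at the stated level (5 or 10 μM). MTT colorimetric assay in 96-well plates measured cell survival. IC50 is the vincristine concentration (nM) that inhibited cell growth by 50%.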

In series [2] the test system is KB 3-1. As to the kind of experiment: inhibitory concentration against human MDR KB/V cell line in presence of compound verapamil at 10 uM. The essentials: as §1
Series [3] relates to KB 3-1. Description: inhibitory concentration against human MDR KB/V cell line in presence of compound 8 at 5 uM. The essentials: as §1
The test system of series [4] is KB 3-1. Description: inhibitory concentration against human MDR KB/V cell line in presence of compound 8 at 10 uM. The essentials: as §1
For series [5], the system named is KB 3-1. As to the kind of experiment: inhibitory concentration against human MDR KB/V cell line in presence of compound 10 at 10 uM. The essentials:
as §1

Series [6] has as its system KB 3-1. As to the kind of experiment: inhibitory concentration against human MDR KB/V cell line in presence of compound 10 at 5 uM. The essentials: as §1
Series [7] has as its system KB 3-1. Description: inhibitory concentration against human MDR KB/V cell line. The essentials: as §1
In series [8] the target is ATP-dependent translocase ABCB1 (Homo sapiens, UniProt P08183). As to the kind of experiment: TP_TRANSPORTER: drug resistance (vincristine) in MDR KB/V cells. Summed up:
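Fold reversal in KB/V cells from MTT vincristine IC50s measured with and without the reversing agent (5 or 10 μM). The ratio is defined as the vincristine IC50 […].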

Series [9] relates to KB 3-1. Description: inhibitory concentration against human MDR KB/V cell line in presence of compound 9 at 10 uM. The essentials:
as §1

Series [10] relates to KB 3-1. As to the kind of experiment: inhibitory concentration against human MDR KB/V cell line in presence of compound 9 at 5 uM. The essentials:
as §1

pIC50: −log10 of the molar value.

Chain of ATP-dependent translocase ABCB1 (P08183 whole entry): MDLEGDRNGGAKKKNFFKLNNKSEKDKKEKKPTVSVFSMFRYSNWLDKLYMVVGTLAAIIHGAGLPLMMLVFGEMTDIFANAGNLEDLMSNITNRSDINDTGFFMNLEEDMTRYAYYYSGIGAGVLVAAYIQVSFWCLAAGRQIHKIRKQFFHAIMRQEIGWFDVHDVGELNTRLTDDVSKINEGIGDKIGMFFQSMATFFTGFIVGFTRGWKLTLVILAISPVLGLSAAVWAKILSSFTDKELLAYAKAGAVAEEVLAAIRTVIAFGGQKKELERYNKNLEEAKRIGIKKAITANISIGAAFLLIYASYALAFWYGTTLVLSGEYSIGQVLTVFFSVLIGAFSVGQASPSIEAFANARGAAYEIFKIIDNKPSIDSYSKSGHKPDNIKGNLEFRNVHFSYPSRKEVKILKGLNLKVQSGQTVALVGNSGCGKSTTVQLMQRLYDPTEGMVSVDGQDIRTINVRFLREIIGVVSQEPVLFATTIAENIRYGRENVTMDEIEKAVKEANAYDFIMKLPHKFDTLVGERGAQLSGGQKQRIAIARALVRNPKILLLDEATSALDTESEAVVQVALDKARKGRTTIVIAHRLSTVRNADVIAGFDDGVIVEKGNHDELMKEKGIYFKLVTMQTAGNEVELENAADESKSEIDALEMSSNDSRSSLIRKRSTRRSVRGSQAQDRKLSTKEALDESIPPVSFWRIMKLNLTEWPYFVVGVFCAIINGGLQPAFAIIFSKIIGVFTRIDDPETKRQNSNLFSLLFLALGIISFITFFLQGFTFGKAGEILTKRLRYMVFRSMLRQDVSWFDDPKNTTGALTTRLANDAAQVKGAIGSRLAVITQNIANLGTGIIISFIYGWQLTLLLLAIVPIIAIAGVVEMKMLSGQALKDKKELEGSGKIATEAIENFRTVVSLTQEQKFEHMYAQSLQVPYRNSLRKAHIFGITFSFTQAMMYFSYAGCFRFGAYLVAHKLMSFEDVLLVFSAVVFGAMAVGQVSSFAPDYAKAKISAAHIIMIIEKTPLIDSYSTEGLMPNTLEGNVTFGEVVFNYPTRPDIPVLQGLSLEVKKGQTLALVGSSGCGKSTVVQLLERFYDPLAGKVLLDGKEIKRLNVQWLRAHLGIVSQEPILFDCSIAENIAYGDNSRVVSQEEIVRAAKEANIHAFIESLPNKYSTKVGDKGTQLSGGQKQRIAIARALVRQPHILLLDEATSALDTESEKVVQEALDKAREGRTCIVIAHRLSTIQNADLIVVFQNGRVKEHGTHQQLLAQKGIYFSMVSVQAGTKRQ

For `C=C1C2[C@H](C(C)=O)[C@@H]3CCC(=O)C(C)=C([C@@H](C(C)=O)[C@H](C(C)=O)[C@]2(C)CC[C@@H]1OC(=O)/C=C/c1ccccc1)C3(C)C.CC[C@]1(O)CC2CN(CCc3c([nH]c4ccccc34)[C@@](C(=O)OC)(c3cc4c(cc3OC)N(C=O)C3C45CCN4CC=C[C@@](CC)(C(OC(C)=O)[C@]3(O)C(=O)OC)[C@H]45)C2)C1` (stereo not given in full), the pIC50 in the series with KB 3-1 [1] is 6.91.
As to `CC[C@]1(O)CC2CN(CCc3c([nH]c4ccccc34)[C@@](C(=O)OC)(c3cc4c(cc3OC)N(C=O)C3C45CCN4CC=C[C@@](CC)(C(OC(C)=O)[C@]3(O)C(=O)OC)[C@H]45)C2)C1.COc1ccc(CCN(C)CCCC(C#N)(c2ccc(OC)c(OC)c2)C(C)C)cc1OC` (stereo not given in full), the pIC50 in the series on KB 3-1 [2] is 7.74.
As to `C=C1[C@@H](OC(=O)Cc2ccccc2)CC[C@@]2(C)C[C@H](OC(C)=O)C3=C(C)C(=O)C[C@@H]([C@@H](OC(C)=O)[C@H]12)C3(C)C.CC[C@]1(O)CC2CN(CCc3c([nH]c4ccccc34)[C@@](C(=O)OC)(c3cc4c(cc3OC)N(C=O)C3C45CCN4CC=C[C@@](CC)(C(OC(C)=O)[C@]3(O)C(=O)OC)[C@H]45)C2)C1` (stereo not given in full), the pIC50 is 6.66 in the series on KB 3-1 [3] and 8.14 with KB 3-1 [4].
As to `C=C1[C@@H](OC(=O)Cc2cc(OC)ccc2OC)CC[C@@]2(C)C[C@H](OC(C)=O)C3=C(C)C(=O)C[C@@H]([C@@H](OC(C)=O)[C@H]12)C3(C)C.CC[C@]1(O)CC2CN(CCc3c([nH]c4ccccc34)[C@@](C(=O)OC)(c3cc4c(cc3OC)N(C=O)C3C45CCN4CC=C[C@@](CC)(C(OC(C)=O)[C@]3(O)C(=O)OC)[C@H]45)C2)C1` (stereo not given in full), the pIC50 was 8.05 with KB 3-1 [5] and 6.49 in the series on KB 3-1 [6].
As for `CC[C@]1(O)C[C@H]2CN(CCc3c([nH]c4ccccc34)[C@@](C(=O)OC)(c3cc4c(cc3OC)N(C=O)[C@H]3[C@@](O)(C(=O)OC)[C@H](OC(C)=O)[C@]5(CC)C=CCN6CC[C@]43[C@@H]65)C2)C1` [VINCRISTINE], the pIC50 in the series with KB 3-1 [7] was 5.91.
Consider `C=C1[C@@H](OC(=O)CCc2ccccc2)CC[C@@]2(C)C[C@H](OC(C)=O)C3=C(C)C(=O)C[C@@H]([C@@H](OC(C)=O)[C@H]12)C3(C)C`, for which, in series [8], the Activity entry was “inhibitor [+]”.
As to `C=C1[C@@H](OC(=O)CCc2ccccc2)CC[C@@]2(C)C[C@H](OC(C)=O)C3=C(C)C(=O)C[C@@H]([C@@H](OC(C)=O)[C@H]12)C3(C)C.CC[C@]1(O)CC2CN(CCc3c([nH]c4ccccc34)[C@@](C(=O)OC)(c3cc4c(cc3OC)N(C=O)C3C45CCN4CC=C[C@@](CC)(C(OC(C)=O)[C@]3(O)C(=O)OC)[C@H]45)C2)C1` (stereo not given in full), the pIC50 was 8.55 in the series with KB 3-1 [9] and 7.71 with KB 3-1 [10].

These data come from ChEMBL document CHEMBL1137855, “Synthesis and biological evaluation of taxinine analogues as orally active multidrug resistance reversal agents in cancer” (Bioorg Med Chem Lett, 2004).
